TRPC4 agonist: opens the mouse TRPC4 cation channel | Q9QUQ5 | HEK293 TRPC4beta/mu-opioid, Fluo4 calcium fluorescence; stronger effect = higher value | B-score at 10 µM | 0.49% of 310,000 active | AID 2237;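 active = B-score above 5 SD of library B-scores, and initial fluorescence ratio not above library mean plus 5 SD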;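 note: positive B-score marks a calcium rise read as TRPC4 activation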
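Material: TRPC4beta and mu-opioid receptor HEK293 stable cells | Incubation: 45 min room-temperature Fluo4 loading, 110 s read | Detection: Kinetic Fluo4 calcium fluorescence | Measure: Integrated baseline-normalised fluorescence ratio, converted to per-well B score | Benchmarks: Low control buffer alone, high control maximal DAMGO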
TRPC6 inhibitor: blocks the mouse TRPC6 cation channel; AID 2553; HEK293-TRPC6, membrane potential dye, ACh-evoked depolarization; stronger effect = lower value; B-score at 10 µM; 1.1% of 310,000 active;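 active = B-score under library mean minus 3 SD, initial fluorescence not abnormally high, positive integrated signal ratio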;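 note: B-score derived from integrated fluorescence ratio over the kinetic read; more negative B-score means stronger inhibition of depolarization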
TRPC4 block: TRPC4 (mouse) channel inhibition | HEK293 TRPC4beta/mu-opioid, DAMGO-evoked Fluo4 calcium flux; stronger effect = lower value | B-score at 10 µM | 0.39% of 300,000 active | AID 2247;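 active = B-score over 3 SD under the library average, no early fluorescence shift, positive overall ratio signal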
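Material: HEK293 cells with stable TRPC4beta plus mu-opioid receptor expression; probe or stimulus: DAMGO in two steps, submaximal then maximal; technique: Fluo4 calcium fluorescence by kinetic imaging, 5 s 1 Hz baseline; measure: integrated fluorescence ratio relative to baseline, converted to per-well B score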
TRPC4 PAM: TRPC4 (mouse) allosteric potentiation; HEK293 TRPC4beta/mu-opioid, DAMGO EC20, Fluo-4 Ca2+ flux; stronger effect = higher value; AID 2227; 0.42% of 310,000 active; Q9QUQ5; B-score at 10 µM;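 active = B-score of calcium response area above 5 SD of library B-scores, with initial fluorescence ratio within 5 SD of library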;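 note: B-score of integrated fluorescence ratio over time as area under calcium response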
TRPC6 activator: mouse TRPC6 channel activation; AID 2550; B-score at 10 µM; 0.13% of 310,000 active; HEK293-TRPC6 membrane potential dye fluorescence; stronger effect = higher value; Q61143;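 active = B-score of the integrated fluorescence ratio above library mean plus 3 SD, and starting fluorescence ratio within library mean plus 5 SD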;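 note: higher score means more depolarization so channel activation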
Starred values were filed as active, the others as inactive; i = inactive. Shown are actives, neighbours in structure and some others; about 2.3% of the full set was active somewhere.

SMILES | TRPC4 agonist | TRPC6 inhibitor | TRPC4 block | TRPC4 PAM | TRPC6 activator
NS(=O)(=O)c1ccc(Oc2ccc(S(N)(=O)=O)cc2)cc1 | i | i | i | 96* | i
Cc1ccc(SCCCCN2CCNCC2)cc1 | i | i | i | 13* | i
C=CCn1c(NCc2ccco2)nc2ccccc21 | i | i | i | 34* | i
O=C(CCN1CCCCC1=O)NC1CCCN(Cc2ccc(Cl)cc2)C1 (centres undefined) | i | i | i | 14* | i
COc1cccc(-c2cc(C(=O)NCC3CCCO3)c3cc(C)cc(C)c3n2)c1 (centres undefined) | i | i | i | i | i
COc1ccc2nc3cc(Cl)ccc3c(Nc3cc(CN4CCCC4)c(O)c(CN4CCCC4)c3)c2n1 | i | -6.6* | i | i | i
CCOC(=O)c1cc2cc([N+](=O)[O-])ccc2oc1=O | i | i | i | i | i
NCCNC(=O)c1c(O)c2cccc3c2n(c1=O)CCC3 | 104* | i | i | i | i
COc1ccccc1C1(CCNC(C)c2cccs2)CCOC(C(C)C)C1 (centres undefined) | 77* | i | i | i | i
CN(CC(=O)Nc1c(Cl)cccc1Cl)C(=O)CC1Sc2ccccc2NC1=O (centres undefined) | i | i | -6* | i | i
O=C(NCc1ccccc1)c1noc2c1CCCCC2 | i | i | i | i | i
O=C(NNS(=O)(=O)c1ccc(F)cc1)C1CCN(S(=O)(=O)c2ccccc2)CC1 | i | i | i | i | i
COc1ccc(OC)c2nc(-c3ccc4c(c3)OCO4)ccc12 | i | i | i | i | i
COc1ccc(CN2CCN(C(=O)c3ccc(F)cc3)CC2)c(OC)c1 | i | i | -6* | i | i
CN(C)c1ccc(C2N3CC4(C)CN2CC(C)(C3)C4O)cc1 (centres undefined) | i | i | i | i | i
Cc1ccc(C(C)C)c(OCCCCN2CCNCC2)c1 | i | i | i | 18* | i
O=C(/C=C/c1ccc(Cl)cc1Cl)N(Cc1ccccc1)C1CCS(=O)(=O)C1 (centres undefined) | i | i | i | i | i
Cc1ccc(OCC(=O)NC(=S)Nc2ccccn2)c(Br)c1 | i | i | i | i | i
COc1cc(OC)cc(C(=O)NC(=S)NNC(=O)[C@H]2C[C@@H]2c2ccccc2)c1 | 192* | i | i | i | i
Nc1n[nH]c(N)c1N=Nc1cccc(C(F)(F)F)c1 | i | i | i | i | i
Cc1ccc(NC(=O)CNC(=O)Cc2cccc3ccccc23)c(O)c1 | i | i | i | i | i
C#CCCOC(=O)N1C2=NC(C(=O)OC)=C(C(=O)OC)[C@@H]3N(C)c4ccccc4[C@]23C[C@H]1C(=O)OC | i | i | i | i | i
Cc1ccccc1C(=O)N1CCC(C(=O)Nc2ccc(S(=O)(=O)N3CCCCC3)cc2)CC1 | i | i | i | i | i
Cc1ccc(NC(=O)c2cccc(S(=O)(=O)N(C)c3ccccc3)c2)cc1S(=O)(=O)N1CCOCC1 | i | i | i | i | i
Cc1ccc(C)c(OCCCN2CCCC2)c1 | i | i | i | 11* | i
SMILES | TRPC4 agonist | TRPC6 inhibitor | TRPC4 block | TRPC4 PAM | TRPC6 activator
CCOC(=O)N1CCN(c2nc3ccc(C)cc3n3cnnc23)CC1 | i | i | i | i | i
CC(C)Cc1nc(N2CCN(C(=O)C(C)C)CC2)c(C#N)c2c1CCC2 | i | i | i | 25* | i
CN(C)CCN(C(=O)c1ccc(S(=O)(=O)N2CCCC2)cc1)c1nc2ccc(Br)cc2s1 | i | i | i | i | i
CC(NC(=O)CN1c2cccc3cccc(c23)S1(=O)=O)c1ccc(S(N)(=O)=O)cc1 (centres undefined) | i | i | i | i | i
CCCNS(=O)(=O)c1cc(Br)cc2c1N(C(=O)CC)CC2 | i | i | i | i | i
NC(=O)c1ccc(N2CCN(c3ncc(C(F)(F)F)cc3Cl)CC2)cc1 | i | i | i | 17* | i
O=C(CCN1CCN(Cc2ccccc2)CC1)Nc1ccc(OCc2ccccc2)cc1 | i | i | i | 15* | i
Oc1ccc(-c2csc(-c3cccnc3)n2)cc1O | i | i | i | i | i
C=CCn1c(SCCN2CCOCC2)nc2c1c(=O)[nH]c(=O)n2C | i | i | i | 23* | i
CC(=C1C(=O)c2ccccc2C1=O)N1CCN(C/C=C/c2ccccc2)CC1 | 49* | i | i | i | i
CN(C)S(=O)(=O)c1ccc(C(=O)NCCSc2ccccc2)cc1 | i | i | i | i | i
Cc1c(C(=O)N(CC(C)C)c2c(N)n(Cc3ccccc3)c(=O)[nH]c2=O)sc2nc3n(c(=O)c12)CCC3 | i | i | i | i | i
Cc1cccc(C(=O)Nc2sc(-c3ccccc3)cc2C(=O)O)c1 | i | i | -6* | i | i
CC1CCN(C(=O)CCC(=O)Nc2nnc(C3CCCCC3)s2)CC1 | i | i | i | i | i
C[C@H](NC(=O)c1ccccc1)C(=O)N1CCN(c2ccccc2)CC1 | i | i | i | i | i
O=C(O)c1cnc(-c2ccccc2)nc1Sc1ccc(Cl)cc1Cl | i | i | -6* | i | i
COc1ccc(C(=O)C2CCCN(Cc3ccc(Sc4nncn4C)o3)C2)cc1F (centres undefined) | 131* | i | i | i | i
O=C(C[N+]1(CC#Cc2ccccc2)CCCCC1)c1ccc(Cl)cc1 | i | i | -6* | i | i
O=C(CCc1ccc(F)c(F)c1)NC1CCCN(Cc2ccc(Cl)cc2)C1 (centres undefined) | 53* | i | i | i | i
COc1ccc(C(=O)NCC(=O)N2CCN(c3ccc(F)cc3)CC2)cc1 | i | i | i | i | i
Cc1noc(C(=O)Nc2cccc(O)c2)c1Cl | i | i | i | i | i
CC(C)c1cccc(OCCCCN(C)C)c1 | i | i | i | 17* | i
O=C(Cc1nc2ccccc2[nH]1)c1ccc(Cl)cc1 | i | i | i | i | i
O/N=C/c1cn(-c2ccccc2)nc1-c1ccc2c(c1)OCCO2 | i | i | i | 24* | i
Cc1ccc(C)c(N(C(=O)c2csnn2)C(C(=O)NC2CCCCC2)c2ccccn2)c1 (centres undefined) | i | i | i | i | i
COc1ccc(CCNC/C=C/c2ccccc2)cc1 | 106* | i | i | i | i
N#CCCn1cc(C(=O)Nc2ccc(C(=O)O)cc2)c(-c2cccc(Br)c2)n1 | 70* | i | i | i | i
